High-throughput results as filed in PubChem.
HEK293 NFkB inh – inhibitors of PMA/ionomycin-induced NF-kB reporter, primary screen, antigen receptor NF-kB inhibitor project, cell-based, HEK-293 luciferase reporter, luminescence. HEK-293 NF-kB luciferase reporter. 62,000 tested, 0.21% active. AID 465, 2006. inhibition, % at 3 µM;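 active means inhibition above the mean of all tested compounds plus 3 SD, cut at about 40% in these data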;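 further: 0% = stimulated DMSO wells and 100% = 10 µM reference inhibitor 5653914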
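Signal: luciferase luminescence; Material: HEK-293 cells with stable firefly luciferase reporter driven by four HIV NF-kB elements; Probe or stimulus: PMA with ionomycin; Replication: tested once; Times: 1 h compound pretreatment, then 16 h stimulation at 37 °C, 5% CO2; Benchmarks: DMSO and 10 µM reference inhibitor; Evaluation: per-plate % inhibition versus controls.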
5-HT1A blocker – human 5-HT1a receptor antagonists, primary screen, cell-based, CHO, Ga15 NFAT-bla reporter; inhibition, % at 10 µM; 62,000 tested, 0.68% active; 5-hydroxytryptamine receptor 1A (Homo sapiens), P08908; AID 612, 2007; CHO 5-HT1a Ga15 NFAT-bla reporter, antagonist mode;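 active means inhibition above the mean of all tested compounds plus 3 SD, cut at about 43% in these data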;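 further: receptor stimulated by 5-CT agonist at 100 nM near EC80; beta-lactamase reporter measured by ratiometric fluorescence of a cleavable substrate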
HTR1E agonist – 5-HT1E receptor agonists, primary screen, cell-based, HTS; 65,000 tested, 0.69% active; activation, % at 6 µM; CHO 5-HT1E Ga15 NFAT-bla reporter, FRET; 0% DMSO wells, 100% control agonist wells;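 active means activation above a set limit, the screen-wide mean activation plus 3 SD, cut at about 8.5% in these data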;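 further: 100% = positive control agonist at 1 µM giving full maximal response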
Target sequence (P28566 whole entry, looked up): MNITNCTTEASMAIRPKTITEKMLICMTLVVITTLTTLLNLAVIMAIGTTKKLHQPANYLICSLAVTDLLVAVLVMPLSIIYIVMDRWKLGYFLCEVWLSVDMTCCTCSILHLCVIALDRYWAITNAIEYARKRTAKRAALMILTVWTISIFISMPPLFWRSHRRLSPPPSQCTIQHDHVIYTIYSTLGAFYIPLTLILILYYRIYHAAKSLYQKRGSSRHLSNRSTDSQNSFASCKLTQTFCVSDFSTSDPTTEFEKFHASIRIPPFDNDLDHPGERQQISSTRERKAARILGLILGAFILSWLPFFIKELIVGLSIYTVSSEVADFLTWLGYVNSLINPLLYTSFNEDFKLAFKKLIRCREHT
5HT1a ag – human 5-HT1a receptor agonists, primary screen, cell-based, CHO, Ga15 NFAT-bla reporter; activation, % at 10 µM; AID 567, 2006; 5-hydroxytryptamine receptor 1A (Homo sapiens), P08908; 65,000 tested, 0.56% active; CHO 5-HT1a Ga15 NFAT-bla reporter, FRET ratio; 0% basal, 100% maximal reference agonist;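 active means activation above the screen-wide mean activation plus 3 SD, cut at about 19% in these data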;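 further: 0% = DMSO wells and 100% = 5-CT at EC100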
5HT1E antag – 5-HT1E receptor antagonists, primary screen, cell-based, HTS; CHO 5-HT1E Ga15 NFAT-bla reporter, FRET, antagonist; inhibition, % at 6 µM; 65,000 tested, 0.99% active;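 active means inhibition above a set limit, the mean inhibition across every tested compound plus 3 SD, cut at about 29% in these data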;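 further: signal is the 460 over 535 nm emission ratio of beta-lactamase substrate; 0% = agonist plus DMSO wells and 100% = wells without agonist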
Active calls of the source: *. Sampled rows, rich in hits. Any-hit rate of the full collection: about 2.6%.

`CCCNc1oc(-c2cccc3ccccc23)nc1C#N` gave HEK293 NFkB inh -4.1, 5-HT1A blocker -12.8, HTR1E agonist 5.7, 5HT1a ag 58.3* and 5HT1E antag 8.3.
For CCCCCCn1c(=O)c(C(=O)Nc2c(C)n(C)n(-c3ccccc3)c2=O)c(O)c2ccccc21 the results were HEK293 NFkB inh 6.4, 5-HT1A blocker -19.6, HTR1E agonist -0.5, 5HT1a ag 83.6* and 5HT1E antag -4.5.
For CCCCOCCCn1c(N)c(C(=O)OC(C)COC)c2nc3ccccc3nc21 (stereo not drawn) the results were HTR1E agonist 10.5*, 5HT1a ag 4.8 and 5HT1E antag 13.7.
Cc1cc(OC(=O)c2ccco2)c2c3c(c(=O)oc2c1)CCC3 was read as HEK293 NFkB inh 23.0, 5-HT1A blocker -6.4, HTR1E agonist 0.2, 5HT1a ag -0.7 and 5HT1E antag 32.5*.
CC(C)N1CC=C(c2c[nH]c3ccccc23)CC1 was read as HEK293 NFkB inh 16.4, 5-HT1A blocker 13.6, HTR1E agonist 46.3*, 5HT1a ag 22.7* and 5HT1E antag -1.2.
CCCCn1c(N)c(C(=O)NCCN2CCOCC2)c2nc3ccccc3nc21 was read as HEK293 NFkB inh 9.6, 5-HT1A blocker 5.1, HTR1E agonist 1.8, 5HT1a ag 7.0 and 5HT1E antag 12.3.
`CCC(C)NC(=O)c1c(N)n(Cc2ccc3c(c2)OCO3)c2nc3ccccc3nc12` (stereo not drawn) gave HEK293 NFkB inh 6.2, 5-HT1A blocker -172.4, HTR1E agonist 30.4*, 5HT1a ag 121.6* and 5HT1E antag -38.7.
For CNCCc1c[nH]c2ccccc12 the results were HTR1E agonist 103.7*, 5HT1a ag 27.7* and 5HT1E antag -17.3.
Screening Cn1nc(-c2ccc(OCC(=O)N3CCN(Cc4ccccc4)CC3)cc2)c2ccccc2c1=O returned HEK293 NFkB inh 29.7, 5-HT1A blocker -1.6, HTR1E agonist 1.0, 5HT1a ag -1.2 and 5HT1E antag -1.7.
Cn1ncnc2c(=O)n(C)c(=O)nc1-2 was read as HEK293 NFkB inh 99.1*, 5-HT1A blocker 85.4*, HTR1E agonist 4.5, 5HT1a ag 6.7 and 5HT1E antag 101.0*.
CN(C)C1(c2nnnn2CCOC(=O)Nc2ccc(Cl)cc2)CCCCC1 was read as HEK293 NFkB inh 2.1, 5-HT1A blocker 3.1, HTR1E agonist -0.8, 5HT1a ag 0.5 and 5HT1E antag 1.4.
Screening c1ccc(C2=NP(N3CCOCC3)(N3CCOCC3)=NC(N3CCOCC3)=N2)cc1 returned HEK293 NFkB inh 14.7, 5-HT1A blocker 3.8, HTR1E agonist 0.4, 5HT1a ag -0.5 and 5HT1E antag -3.9.
`Cc1ccc(CN2CCN(C)CC2)c(C)c1` gave HEK293 NFkB inh 1.2, 5-HT1A blocker -15.7, HTR1E agonist 9.8*, 5HT1a ag -2.6 and 5HT1E antag -1.1.
`CCCCn1c(O)c(C=NC2CC3CCC2(C)C3(C)C)c(=O)[nH]c1=O` (stereo not drawn) gave HEK293 NFkB inh 13.0, 5-HT1A blocker -21.0, HTR1E agonist 0.1, 5HT1a ag 0.7 and 5HT1E antag 1.1.
`CCCCCCn1c(O)c(C=NC2CCN(Cc3ccccc3)CC2)c(=O)[nH]c1=O` gave HTR1E agonist -0.5, 5HT1a ag 4.5 and 5HT1E antag 6.6.
Cn1c(O)c(C=NCCN2CCN(C(=O)c3ccccc3)CC2)c(=O)n(C)c1=O was read as HEK293 NFkB inh 19.5, 5-HT1A blocker -11.0, HTR1E agonist 1.0, 5HT1a ag -3.4 and 5HT1E antag -3.6.
Screening CC(C)CCNC(=O)c1c(N)n(CC2CCCO2)c2nc3ccccc3nc12 (stereo not drawn) returned HEK293 NFkB inh 6.4, 5-HT1A blocker -18.1, HTR1E agonist 9.7*, 5HT1a ag 35.3* and 5HT1E antag -1.9.
`CCCC(C)(COC(N)=O)COC(=O)NC(C)C` (stereo not drawn) gave HTR1E agonist -0.1, 5HT1a ag 2.1 and 5HT1E antag -9.8.
`COCCCn1c(N)c(C(=O)OC(C)COC)c2nc3ccccc3nc21` (stereo not drawn) gave HEK293 NFkB inh 12.1, 5-HT1A blocker 1.5, HTR1E agonist 0.7, 5HT1a ag 2.6 and 5HT1E antag 4.7.
For C[C@@]1(CO)[C@H](O)CC[C@@]2(C)[C@H]1CC[C@H]1C[C@@H]3C[C@@]12CC[C@]3(O)CO the results were HTR1E agonist 0.8, 5HT1a ag 0.1 and 5HT1E antag -5.7.
C1=C(c2c[nH]c3ccccc23)CCNC1 was read as HEK293 NFkB inh 3.3, 5-HT1A blocker 16.2, HTR1E agonist 91.5*, 5HT1a ag 4.5 and 5HT1E antag -13.3.
NCCc1c[nH]c2ccc(F)cc12 was read as HEK293 NFkB inh 6.1, 5-HT1A blocker 3.3, HTR1E agonist 81.7*, 5HT1a ag 42.9* and 5HT1E antag -6.0.
`CN(C)CCOC(=O)c1cn(Cc2ccccc2)c2ccccc12` gave HTR1E agonist 58.8*, 5HT1a ag 1.6 and 5HT1E antag 16.2.
COc1ccc(C(=O)C(C)(C)NO)cc1 was read as HEK293 NFkB inh 8.6, 5-HT1A blocker -2.7, HTR1E agonist 8.8*, 5HT1a ag -1.3 and 5HT1E antag 10.8.
`COc1ccc(C(=O)C(Cc2ccccc2)N(C)C)cc1` (stereo not drawn) gave HEK293 NFkB inh -5.6, 5-HT1A blocker 2.9, HTR1E agonist -0.7, 5HT1a ag -0.6 and 5HT1E antag 1.3.
Screening CCOc1cc(C2NCc3ccccc3-n3cccc32)ccc1O (stereo not drawn) returned HEK293 NFkB inh 11.8, 5-HT1A blocker 20.3, HTR1E agonist 0.2, 5HT1a ag -0.4 and 5HT1E antag -9.8.
For CCOc1cccc(C2NCc3ccccc3-n3cccc32)c1O (stereo not drawn) the results were HEK293 NFkB inh 17.3, 5-HT1A blocker 0.9, HTR1E agonist 15.3*, 5HT1a ag -0.3 and 5HT1E antag -4.0.
For CCC(C)NC(=O)c1c(N)n(CC2CCCO2)c2nc3ccccc3nc12 (stereo not drawn) the results were HEK293 NFkB inh -2.2, 5-HT1A blocker -7.4, HTR1E agonist 8.3, 5HT1a ag 26.5* and 5HT1E antag -0.2.
Screening CCOC(=O)N(CC)c1ccc(C(O)(C(=O)OC)C(F)(F)F)cc1 (stereo not drawn) returned HEK293 NFkB inh 20.8, 5-HT1A blocker 9.6, HTR1E agonist 0.3, 5HT1a ag -2.0 and 5HT1E antag 1.7.
